Assay results published in ChEMBL document CHEMBL2163221, “Discovery of a potential anti-ischemic stroke agent: 3-pentylbenzo[c]thiophen-1(3H)-one” (J Med Chem, 2012).
Calls of active or inactive are those of the source. The calls are words filed in the database; no cut-off is given here.

Legend:
Platelet [1] = test: Inhibition of arachidonic acid-induced platelet aggregation in rabbit platelet rich plasma by Born's turbidimetric method; format: functional; conditions: Oryctolagus cuniculus
How it was run: (§1)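 Rabbit carotid blood in 3.8% sodium citrate (9:1); PRP by 500g spin for 10 min, PPP by a further 3000g spin for 10 min. PRP was preincubated in duplicate for 5 min at 37 °C with vehicle or agent (0.1, 0.2, 0.4, 0.8, 1.6 mM). Aggregation was triggered by ADP (10 μM final) or AA (1 mM), and maximal light transmission was read within 5 min, within 3 h of collection. Inhibition % = 100 × (1 − treated/control); IC50 was calculated.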

Platelet [2] = test: Inhibition of adenosine diphosphate-induced platelet aggregation in rabbit platelet rich plasma by Born's turbidimetric method; format: functional; conditions: Oryctolagus cuniculus; how it was run: as §1
Platelet [3] = test: Inhibition of arachidonic acid-induced platelet aggregation in rabbit platelet rich plasma at 0.1 mM by Born's turbidimetric method; format: functional; conditions: Oryctolagus cuniculus; how it was run: as §1
Rattus norvegicus [4] = test: Anticerebral ischemic activity in Sprague-Dawley rat middle cerebral artery occlusion model assessed as reduction of water content in brain at 80 mg/kg, ig for 7 consecutive days; format: functional, organism-based; design: dose 80 mg/kg
How it was run: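 Rats given oral saline-vehicle pretreatment for 7 days underwent 2 h suture MCAO plus reperfusion. At 24 h the animals were decapitated and brains weighed wet, then dried at 105 °C for 24 h. Water % = (wet − dry)/wet × 100; n = 6/group.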

Rattus norvegicus [5] = test: Antioxidant activity in Sprague-Dawley rat middle cerebral artery occlusion model assessed as increase in superoxide dismutase activity at 80 mg/kg, ig for 7 consecutive days; format: functional; conditions: route intragastric
How it was run: (§2)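 Rats pretreated orally in saline for 7 days underwent 2 h MCAO with reperfusion. At 24 h brains were removed, rinsed in cold 0.9% saline, blotted and stored at −70 °C. After protein quantification, GSH, SOD activity and MDA were measured with commercial kits; n = 12/group.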

Rattus norvegicus [6] = test: Anticerebral ischemic activity in Sprague-Dawley rat middle cerebral artery occlusion model assessed as reduction in neurological deficit score at 80 mg/kg, ig for 7 consecutive days by Longa's method; format: functional; design: scale not given: the % may be the effect or the level left; conditions: route intragastric
How it was run: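 SD rats were dosed orally in normal saline for 7 days before ischemia (n = 12/group). They were anesthetized ip with 350 mg/kg chloral hydrate and given MCAO with a silicone-tipped 4-0 nylon suture for 2 h, then reperfusion. Occlusion was confirmed as >80% CBF drop by laser Doppler, with core temperature held at 37 °C. Deficits were scored blinded by modified Longa's method 24 h after reperfusion.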

Rattus norvegicus [7] = test: Antithrombotic activity in Sprague-Dawley rat arteriovenous shunt model assessed as reduction of thrombus dry weight at 80 mg/kg, po qd for 5 consecutive days; format: functional; design: scale not given: the % may be the effect or the level left
How it was run: (§3)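 Male SD rats were dosed by gavage in saline daily for 5 days (n = 12/group). An A-V shunt linked the right carotid artery to the left jugular vein: a saline-filled 14 cm polyethylene tube holding 6 cm of four braided silk threads. After 15 min of flow, the threads were weighed wet, then dried 6 h at room temperature and reweighed, less the pre-experiment thread weight.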

Platelet [8] = test: Inhibition of adenosine diphosphate-induced platelet aggregation in rabbit platelet rich plasma at 0.1 mM by Born's turbidimetric method; format: functional; conditions: Oryctolagus cuniculus; how it was run: as §1
PC-12 [9] = test: Antioxidant activity in rat PC12 cells assessed as inhibition of hydrogen peroxide induced cytotoxicity at 10 uM treated for 2 hrs prior to H2O2 challenge measured after 1 hr by MTT assay (reference value: 52.45%); format: functional; design: scale not given: the % may be the effect or the level left
Rattus norvegicus [10] = test: Antithrombotic activity in Sprague-Dawley rat arteriovenous shunt model assessed as reduction of thrombus wet weight at 80 mg/kg, po qd for 5 consecutive days; format: functional; design: scale not given: the % may be the effect or the level left; how it was run: as §3
Rattus norvegicus [11] = test: Antioxidant activity in Sprague-Dawley rat middle cerebral artery occlusion model assessed as decrease in malondialdehyde level in brain at 80 mg/kg, ig for 7 consecutive days; format: functional; design: scale not given: the % may be the effect or the level left; conditions: route intragastric; how it was run: as §2
PC-12 [12] = test: Antioxidant activity in rat PC12 cells assessed as inhibition of hydroxyl radical-induced cytotoxicity at 10 uM treated for 2 hrs prior to H2O2/Fe+ challenge measured after 1 hr by MTT assay (reference value: 61.95%); format: functional; design: scale not given: the % may be the effect or the level left
Plasma = test: Anticoagulant activity in rabbit plasma assessed as length of activated partial thromboplastin time; format: functional, cell-free; conditions: Oryctolagus cuniculus
Rattus norvegicus [13] = test: Antioxidant activity in Sprague-Dawley rat middle cerebral artery occlusion model assessed as increase in glutathione level in brain at 80 mg/kg, ig for 7 consecutive days; format: functional; conditions: route intragastric; how it was run: as §2
Rattus norvegicus [14] = test: Anticerebral ischemic activity in Sprague-Dawley rat middle cerebral artery occlusion model assessed as reduction in infarct size in brain at 80 mg/kg, ig for 7 consecutive days by TTC assay; format: functional; design: scale not given: the % may be the effect or the level left; conditions: route intragastric
How it was run: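 SD rats, chloral hydrate 350 mg/kg ip anaesthesia; right MCA occluded 2 h by silicone-tipped 4-0 nylon filament via ECA into ICA (>80% CBF drop by laser Doppler, 37 ± 0.5 °C), then reperfusion. Dosed in normal saline orally daily 7 days before ischemia. At 24 h, 2-mm coronal slices stained 2% TTC 30 min 37 °C; infarct area as % of whole brain; n = 6.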

CCCCC1SC(=O)c2ccccc21 (racemic)
IC50 (Platelet [1]): 350 µM
IC50 (Platelet [2]): > 1000 µM

CCC1SC(=O)c2ccccc21 (racemic)
IC50 (Platelet [1]): > 1000 µM
IC50 (Platelet [2]): > 1000 µM

CCCCCCCC1SC(=O)c2ccccc21 (racemic)
IC50 (Platelet [1]): > 1000 µM
IC50 (Platelet [2]): 720 µM

CC(C)CCC1SC(=O)c2ccccc21 (racemic)
IC50 (Platelet [1]): > 1000 µM
IC50 (Platelet [2]): > 1000 µM

CCCCC1OC(=O)c2ccccc21 (racemic) [RAC-3-N-BUTYLPHTHALIDE]
inhibition at 100 µM (Platelet [3]): 17.4%
Activity (Rattus norvegicus [4]): inactive
IC50 (Platelet [1]): 480 µM
Activity (Rattus norvegicus [5]): 33.61%
Activity (Rattus norvegicus [6]): 31.47%
Activity (Rattus norvegicus [7]): 26.9%
inhibition at 100 µM (Platelet [8]): 9.5%
Activity (PC-12 [9]): 68.05%
Activity (Rattus norvegicus [10]): 23.58%
Activity (Rattus norvegicus [11]): 25.73%
Activity (PC-12 [12]): 73.05%
Activity (Plasma): inactive
Activity (Rattus norvegicus [13]): 40.83%
IC50 (Platelet [2]): > 1000 µM
Activity (Rattus norvegicus [14]): 40.04%

CC(=O)Oc1ccccc1C(=O)O [ASPIRIN]
inhibition at 100 µM (Platelet [3]): 37.2%
IC50 (Platelet [1]): 150 µM
Activity (Rattus norvegicus [7]): 34.19%
inhibition at 100 µM (Platelet [8]): 10.8%
Activity (Rattus norvegicus [10]): 33.45%
Activity (Plasma): inactive
IC50 (Platelet [2]): 880 µM
